Source: ChEMBL document CHEMBL1146196, “Bactericidal activity and resistance development profiling of dalbavancin” (2007)
≈ marks a conversion by molar mass, not a printed value. Calls of active or inactive are those of the source. No cut-off for these calls is given here.

Columns and labels:
Staphylococcus aureus [1] = assay: Antimicrobial activity against methicillin-susceptible Staphylococcus aureus FB892379 by broth microdilution method; format: functional
Method in brief: (§1)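 Clinical staphylococcal isolates from US hospitals with known resistance phenotypes.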

Staphylococcus aureus [2] = assay: Antimicrobial activity against methicillin-susceptible Staphylococcus aureus FB1050986 by broth microdilution method; format: functional; method in brief: as §1
Staphylococcus aureus [3] = assay: Antimicrobial activity against methicillin-resistant Staphylococcus aureus FB1051634 by broth microdilution method; format: functional; method in brief: as §1
Staphylococcus aureus [4] = assay: Antimicrobial activity against methicillin-resistant Staphylococcus aureus FB1065524 by broth microdilution method; format: functional; method in brief: as §1
Staphylococcus aureus [5] = assay: Antimicrobial activity against vancomycin-intermediate Staphylococcus aureus FB988644; format: functional
[6] = system: Staphylococcus epidermidis; assay: Antimicrobial activity against methicillin-resistant Staphylococcus epidermidis FB758988 by broth microdilution method; format: functional; method in brief: as §1
[7] = system: Staphylococcus epidermidis; assay: Antimicrobial activity against methicillin-resistant Staphylococcus epidermidis FB750345 by broth microdilution method; format: functional; method in brief: as §1
[8] = system: Staphylococcus epidermidis; assay: Antimicrobial activity against methicillin-resistant Staphylococcus epidermidis FB896283 by broth microdilution method; format: functional; method in brief: as §1
[9] = system: Staphylococcus haemolyticus; assay: Antimicrobial activity against Staphylococcus haemolyticus FB953975 by broth microdilution method; format: functional
[10] = system: Staphylococcus haemolyticus; assay: Antimicrobial activity against Staphylococcus haemolyticus FB954177 by broth microdilution method; format: functional
Streptococcus pyogenes [11] = assay: Antimicrobial activity against erythromycin-resistant Streptococcus pyogenes FB764371 by broth microdilution method; format: functional
Method in brief: (§2)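 Clinical US hospital isolates. The medium was supplemented with 2 to 5% lysed horse blood.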

Streptococcus pyogenes [12] = assay: Antimicrobial activity against erythromycin-susceptible Streptococcus pyogenes FB1041775 by broth microdilution method; format: functional
Streptococcus pyogenes [13] = assay: Antimicrobial activity against erythromycin-susceptible Streptococcus pyogenes FB1041626 by broth microdilution method; format: functional; method in brief: as §2
Enterococcus faecalis [14] = assay: Antimicrobial activity against vancomycin-susceptible Enterococcus faecalis FB766323; format: functional
Enterococcus faecalis [15] = assay: Antimicrobial activity against vancomycin-susceptible Enterococcus faecalis FB766782; format: functional
Staphylococcus aureus [16] = assay: Bacterial killing activity of methicillin-susceptible Staphylococcus aureus at 0.25 ug/ml; format: functional, organism-based
Method in brief: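 Time-kill per CLSI; inoculum approximately 10^7 CFU/ml; dalbavancin at 0.25, 1, 4 and 16 µg/ml; viable counts after 24 h exposure, expressed as log10 reduction.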

Staphylococcus aureus [17] = assay: Bacterial killing activity of methicillin-resistant Staphylococcus aureus at 0.25 ug/ml; format: functional, organism-based
Method in brief: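 Time-kill per CLSI with a starting inoculum of approximately 10^7 CFU/ml. Dalbavancin was tested at 0.25, 1, 4 and 16 µg/ml, chosen to reflect free plasma levels plus a lower level. Viable counts were taken over 24 h and reported as log10 decrease.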

Streptococcus pyogenes [18] = assay: Bacterial killing activity of Streptococcus pyogenes at 0.25 ug/ml; format: functional
Method in brief: (§3)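 CLSI time-kill in medium with 2 to 5% lysed horse blood; starting inoculum approximately 10^7 CFU/ml; dalbavancin at 0.25, 1, 4 and 16 µg/ml; viable counts followed to 24 h, killing expressed as log10 decrease.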

Streptococcus pyogenes [19] = assay: Bacterial killing activity of Streptococcus pyogenes at >=1 ug/ml; format: functional; method in brief: as §3
Enterococcus faecium [20] = assay: Antimicrobial activity against vancomycin-susceptible Enterococcus faecium FB769334
Enterococcus faecium [21] = assay: Antimicrobial activity against vancomycin-susceptible Enterococcus faecium FB767191
Streptococcus pyogenes [22] = assay: Bactericidal activity against Streptococcus pyogenes; format: functional
Staphylococcus aureus [23] = assay: Bacterial killing activity of methicillin-susceptible Staphylococcus aureus at 8 to 32 ug/ml; format: functional
Staphylococcus aureus [24] = assay: Bacterial killing activity of methicillin-resistant Staphylococcus aureus at 8 to 32 ug/ml; format: functional
Staphylococcus aureus [25] = assay: Bacterial killing activity of vancomycin-intermediate Staphylococcus aureus at 8 to 32 ug/ml; format: functional

Structure (SMILES)	MBC (Staphylococcus aureus [1]) [µg/mL]	MBC (Staphylococcus aureus [2]) [µg/mL]	MBC (Staphylococcus aureus [3]) [µg/mL]	MBC (Staphylococcus aureus [4]) [µg/mL]	MBC (Staphylococcus aureus [5]) [µg/mL]	MBC [6] [µg/mL]	MBC [7] [µg/mL]	MBC [8] [µg/mL]	MBC [9] [µg/mL]	MIC [9] [µg/mL]	MBC [10] [µg/mL]	MIC [10] [µg/mL]	MBC (Streptococcus pyogenes [11]) [µg/mL]	MBC (Streptococcus pyogenes [12]) [µg/mL]	MBC (Streptococcus pyogenes [13]) [µg/mL]	MBC (Enterococcus faecalis [14]) [µg/mL]	MBC (Enterococcus faecalis [15]) [µg/mL]	MBC (Enterococcus faecium [20]) [µg/mL]	MBC (Enterococcus faecium [21]) [µg/mL]	other results
CN[C@H]1C(=O)N[C@@H]2Cc3ccc(cc3)Oc3cc4cc(c3O[C@@H]3O[C@H](C(=O)O)[C@@H](O)[C@H](O)[C@H]3NC(=O)CCCCCCCCC(C)C)Oc3ccc(cc3Cl)[C@@H](O)[C@@H]3NC(=O)[C@H](NC(=O)[C@@H]4NC(=O)[C@@H](NC2=O)c2cc(cc(O)c2Cl)Oc2cc1ccc2O)c1ccc(O)c(c1)-c1c(O[C@H]2O[C@H](CO)[C@@H](O)[C@H](O)[C@@H]2O)cc(O)cc1[C@@H](C(=O)NCCCN(C)C)NC3=O [DALBAVANCIN]	0.06 (≈ 0.033 µM)	1 (≈ 0.55 µM)	0.06 (≈ 0.033 µM)	0.5 (≈ 0.275 µM)	2 (≈ 1.1 µM)	0.06 (≈ 0.033 µM)	0.06 (≈ 0.033 µM)	0.03 (≈ 0.0165 µM)	0.25 (≈ 0.138 µM)	0.12 (≈ 0.0661 µM)	0.12 (≈ 0.0661 µM)	0.03 (≈ 0.0165 µM)	0.008 (≈ 0.0044 µM)	0.25 (≈ 0.138 µM)	0.008 (≈ 0.0044 µM)	8 (≈ 4.4 µM)	4 (≈ 2.2 µM)	2 (≈ 1.1 µM)	2 (≈ 1.1 µM)	MIC (Staphylococcus aureus [1]): 0.06 µg/mL (≈ 0.033 µM); MIC (Staphylococcus aureus [2]): 0.06 µg/mL (≈ 0.033 µM); MIC (Staphylococcus aureus [3]): 0.06 µg/mL (≈ 0.033 µM); MIC (Staphylococcus aureus [4]): 0.06 µg/mL (≈ 0.033 µM); MIC (Staphylococcus aureus [5]): 1 µg/mL (≈ 0.55 µM); MIC [6]: 0.06 µg/mL (≈ 0.033 µM); MIC [7]: 0.06 µg/mL (≈ 0.033 µM); MIC [8]: 0.03 µg/mL (≈ 0.0165 µM); MIC (Streptococcus pyogenes [11]): 0.008 µg/mL (≈ 0.0044 µM); MIC (Streptococcus pyogenes [12]): 0.008 µg/mL (≈ 0.0044 µM); MIC (Streptococcus pyogenes [13]): 0.008 µg/mL (≈ 0.0044 µM); MIC (Enterococcus faecalis [14]): 0.03 µg/mL (≈ 0.0165 µM); MIC (Enterococcus faecalis [15]): 0.06 µg/mL (≈ 0.033 µM); Activity (Staphylococcus aureus [16]): Active; Activity (Staphylococcus aureus [17]): Active; Log10 cfu (Streptococcus pyogenes [18]): >3; Log10 cfu (Streptococcus pyogenes [19]): 5; MIC (Enterococcus faecium [20]): 0.015 µg/mL (≈ 0.00826 µM); MIC (Enterococcus faecium [21]): 0.03 µg/mL (≈ 0.0165 µM)
CN[C@H](CC(C)C)C(=O)N[C@H]1C(=O)N[C@@H](CC(N)=O)C(=O)N[C@H]2C(=O)N[C@H]3C(=O)N[C@H](C(=O)N[C@H](C(=O)O)c4cc(O)cc(O)c4-c4cc3ccc4O)[C@H](O)c3ccc(c(Cl)c3)Oc3cc2cc(c3O[C@@H]2O[C@H](CO)[C@@H](O)[C@H](O)[C@H]2O[C@H]2C[C@](C)(N)[C@H](O)[C@H](C)O2)Oc2ccc(cc2Cl)[C@H]1O [VANCOMYCIN]	1 (≈ 0.69 µM)	2 (≈ 1.38 µM)	1 (≈ 0.69 µM)	1 (≈ 0.69 µM)	8 (≈ 5.52 µM)	2 (≈ 1.38 µM)	2 (≈ 1.38 µM)	2 (≈ 1.38 µM)	4 (≈ 2.76 µM)	4 (≈ 2.76 µM)	> 32	1 (≈ 0.69 µM)	0.5 (≈ 0.345 µM)	> 2	0.5 (≈ 0.345 µM)	> 32	> 32	16 (≈ 11 µM)	> 32	Log10 cfu (Streptococcus pyogenes [22]): <2; Log10 cfu (Staphylococcus aureus [23]): >=3; Log10 cfu (Staphylococcus aureus [24]): >=3; Log10 cfu (Staphylococcus aureus [25]): >=3
